Assay results as given in ChEMBL document CHEMBL1124441, “Synthesis of congeners and prodrugs. 3. Water-soluble prodrugs of taxol with potent antitumor activity” (1989).

Assays:
Type in all cases: functional, Mus musculus
Settings in all cases: route intraperitoneal
B16 [1] = assay: Difference in body weight in grams between test and control animals at a dose of 12.5 mg/kg intraperitoneally
Summary of the method: (§1)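 B16 melanoma system: 10⁶ tumor cells inoculated ip on day 0. Drug given ip once daily for 9 days (Q01Dx09) starting day 1, dose as mg/kg body weight per injection. Read-out is the body-weight difference in grams, treated minus control animals. Early deaths, taken as toxicity, are scored on day 4.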

B16 [2] = assay: Percent of median lifetime of test animals divided by the median lifetime of control animals at a dose of 50 mg/kg intraperitoneally
Summary of the method: (§2)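 B16 melanoma inoculated ip (10⁶ cells) on day 0. Daily ip treatment for 9 days (Q01Dx09) begins day 1, dosed per injection in mg/kg. %T/C is the median lifespan of treated animals divided by that of tumored untreated controls, ×100. Cures are animals alive on the last test day. Toxic deaths are assessed on day 4.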

B16 [3] = assay: Antitumor activity in B16 Melanoma system animals is indicated by survivors on day 4 at a dose of 12.5 mg/kg intraperitoneally
Summary of the method: (§3)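 B16 melanoma, 10^6 cells inoculated ip on day 0. Ip treatment started day 1, schedule Q01Dx09 (one dose daily for 9 days). The score is live animals on day 4 over total animals; early deaths are taken as drug toxicity.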

B16 [4] = assay: Difference in body weight in grams between test and control animals at a dose of 6.25 mg/kg intraperitoneally; summary of the method: as §1
B16 [5] = assay: Percent of median lifetime of test animals divided by the median lifetime of control animals at a dose of 12.5 mg/kg intraperitoneally; summary of the method: as §2
B16 [6] = assay: Antitumor activity in B16 Melanoma system animals is indicated by survivors on day 4 at a dose of 50 mg/kg intraperitoneally; summary of the method: as §3
B16 [7] = assay: Percent of median lifetime of test animals divided by the median lifetime of control animals at a dose of 6.25 mg/kg intraperitoneally; summary of the method: as §2
B16 [8] = assay: Antitumor activity in B16 Melanoma system animals is indicated by survivors on day 4 at a dose of 6.25 mg/kg intraperitoneally; summary of the method: as §3
B16 [9] = assay: Difference in body weight in grams between test and control animals at a dose of 50 mg/kg intraperitoneally; summary of the method: as §1
B16 [10] = assay: Difference in body weight in grams between test and control animals at a dose of 25 mg/kg intraperitoneally; summary of the method: as §1
B16 [11] = assay: Percent of median lifetime of test animals divided by the median lifetime of control animals at a dose of 25 mg/kg intraperitoneally; summary of the method: as §2
B16 [12] = assay: Antitumor activity in B16 Melanoma system animals is indicated by survivors on day 4 at a dose of 25 mg/kg intraperitoneally; summary of the method: as §3
B16 [13] = assay: Difference in body weight in grams between test and control animals at a dose of 49 mg/kg intraperitoneally
Summary of the method: (§4)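 B16 melanoma, 10^6 cells ip on day 0, then ip dosing from day 1, once daily for 9 days (Q01Dx09). The value is the body-weight difference in grams, treated minus tumored control animals.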

B16 [14] = assay: Difference in body weight in grams between test and control animals at a dose of 24.5 mg/kg intraperitoneally; summary of the method: as §4
B16 [15] = assay: Percent of median lifetime of test animals divided by the median lifetime of control animals at a dose of 24.5 mg/kg intraperitoneally
Summary of the method: (§5)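 B16 melanoma, 10^6 cells ip on day 0, ip treatment from day 1, Q01Dx09 (single dose daily for 9 days). %T/C is median lifetime of treated over untreated tumored controls, times 100. Early deaths are assessed on day 4 for toxicity. Cures are animals alive on the last test day.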

B16 [16] = assay: Difference in body weight in grams between test and control animals at a dose of 6.13 mg/kg intraperitoneally; summary of the method: as §4
B16 [17] = assay: Antitumor activity in B16 Melanoma system animals is indicated by survivors on day 4 at a dose of 24.5 mg/kg intraperitoneally; summary of the method: as §3
B16 [18] = assay: Antitumor activity in B16 Melanoma system animals is indicated by survivors on day 4 at a dose of 12.25 mg/kg intraperitoneally; summary of the method: as §3
B16 [19] = assay: Antitumor activity in B16 Melanoma system animals is indicated by survivors on day 4 at a dose of 6.13 mg/kg intraperitoneally; summary of the method: as §3
B16 [20] = assay: Percent of median lifetime of test animals divided by the median lifetime of control animals at a dose of 12.25 mg/kg intraperitoneally; summary of the method: as §5
B16 [21] = assay: Antitumor activity in B16 Melanoma system animals is indicated by survivors on day 4 at a dose of 49 mg/kg intraperitoneally; summary of the method: as §3
B16 [22] = assay: Percent of median lifetime of test animals divided by the median lifetime of control animals at a dose of 49 mg/kg intraperitoneally; summary of the method: as §5
B16 [23] = assay: Difference in body weight in grams between test and control animals at a dose of 12.25 mg/kg intraperitoneally; summary of the method: as §4
B16 [24] = assay: Percent of median lifetime of test animals divided by the median lifetime of control animals at a dose of 6.13 mg/kg intraperitoneally; summary of the method: as §5

SMILES: CC(=O)OC1C(=O)[C@@]2(C)[C@H]([C@H](OC(=O)c3ccccc3)[C@]3(O)CC(OC(=O)C(OC(=O)CCC(=O)O)C(NC(=O)c4ccccc4)c4ccccc4)C(C)=C1C3(C)C)[C@]1(OC(C)=O)CO[C@@H]1C[C@@H]2O.CNC[C@H](O)[C@@H](O)[C@H](O)[C@H](O)CO (some centres undefined)
- Weight difference (B16 [1]): 0.3 g
- T/C (B16 [2]): 241%
- Activity (B16 [3]): 10
- Weight difference (B16 [4]): -0.2 g
- T/C (B16 [5]): 134%
- Activity (B16 [6]): 10
- T/C (B16 [7]): 125%
- Activity (B16 [8]): 10
- Weight difference (B16 [9]): -0.6 g
- Weight difference (B16 [10]): 0.3 g
- T/C (B16 [11]): 176%
- Activity (B16 [12]): 10

SMILES: CC(=O)OC1C(=O)[C@@]2(C)[C@H]([C@H](OC(=O)c3ccccc3)[C@]3(O)CC(OC(=O)C(OC(=O)CCCC(=O)[O-])C(NC(=O)c4ccccc4)c4ccccc4)C(C)=C1C3(C)C)[C@]1(OC(C)=O)CO[C@@H]1C[C@@H]2O.[Na+] (some centres undefined)
- Weight difference (B16 [13]): 0.8 g
- Weight difference (B16 [14]): 1.5 g
- T/C (B16 [15]): 225%
- Weight difference (B16 [16]): 0.4 g
- Activity (B16 [17]): 7
- Activity (B16 [18]): 8
- Activity (B16 [19]): 8
- T/C (B16 [20]): 192%
- Activity (B16 [21]): 7
- T/C (B16 [22]): 339%
- Weight difference (B16 [23]): 0.6 g
- T/C (B16 [24]): 159%
